Experiment [1] in a line: Antiproliferative activity against human EBC1 cells after 72 hrs by sulforhodamine B assay. The note with it: EBC-1, 72 h. For orientation: In SRB staining, fixed cells bind dye roughly in proportion to their protein.
Experiment [2] concerns the target Hepatocyte growth factor receptor (Homo sapiens, UniProt P08581). In words: Inhibition of recombinant c-Met (unknown origin) using poly (Glu,Tyr)4:1 substrate incubated for 60 mins by ELISA method. On the technique in general: ELISA stands for enzyme-linked immunosorbent assay.
For experiment [3], the target named is Macrophage-stimulating protein receptor (Homo sapiens) (UniProt Q04912). In words: Inhibition of RON (unknown origin) at 0.1 uM by ELISA method.
Chain of Macrophage-stimulating protein receptor (Homo sapiens) (Q04912 25-304 limits assumed): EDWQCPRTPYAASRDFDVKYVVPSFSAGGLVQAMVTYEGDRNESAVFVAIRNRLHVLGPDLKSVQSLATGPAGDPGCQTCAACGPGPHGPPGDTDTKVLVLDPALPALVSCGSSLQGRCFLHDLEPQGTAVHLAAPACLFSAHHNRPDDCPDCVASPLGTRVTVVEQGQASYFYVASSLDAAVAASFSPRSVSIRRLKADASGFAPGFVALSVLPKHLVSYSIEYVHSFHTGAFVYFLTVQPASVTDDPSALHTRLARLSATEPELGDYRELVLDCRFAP
Chain of Macrophage-stimulating protein receptor (Homo sapiens) (Q04912 310-1400 limits assumed): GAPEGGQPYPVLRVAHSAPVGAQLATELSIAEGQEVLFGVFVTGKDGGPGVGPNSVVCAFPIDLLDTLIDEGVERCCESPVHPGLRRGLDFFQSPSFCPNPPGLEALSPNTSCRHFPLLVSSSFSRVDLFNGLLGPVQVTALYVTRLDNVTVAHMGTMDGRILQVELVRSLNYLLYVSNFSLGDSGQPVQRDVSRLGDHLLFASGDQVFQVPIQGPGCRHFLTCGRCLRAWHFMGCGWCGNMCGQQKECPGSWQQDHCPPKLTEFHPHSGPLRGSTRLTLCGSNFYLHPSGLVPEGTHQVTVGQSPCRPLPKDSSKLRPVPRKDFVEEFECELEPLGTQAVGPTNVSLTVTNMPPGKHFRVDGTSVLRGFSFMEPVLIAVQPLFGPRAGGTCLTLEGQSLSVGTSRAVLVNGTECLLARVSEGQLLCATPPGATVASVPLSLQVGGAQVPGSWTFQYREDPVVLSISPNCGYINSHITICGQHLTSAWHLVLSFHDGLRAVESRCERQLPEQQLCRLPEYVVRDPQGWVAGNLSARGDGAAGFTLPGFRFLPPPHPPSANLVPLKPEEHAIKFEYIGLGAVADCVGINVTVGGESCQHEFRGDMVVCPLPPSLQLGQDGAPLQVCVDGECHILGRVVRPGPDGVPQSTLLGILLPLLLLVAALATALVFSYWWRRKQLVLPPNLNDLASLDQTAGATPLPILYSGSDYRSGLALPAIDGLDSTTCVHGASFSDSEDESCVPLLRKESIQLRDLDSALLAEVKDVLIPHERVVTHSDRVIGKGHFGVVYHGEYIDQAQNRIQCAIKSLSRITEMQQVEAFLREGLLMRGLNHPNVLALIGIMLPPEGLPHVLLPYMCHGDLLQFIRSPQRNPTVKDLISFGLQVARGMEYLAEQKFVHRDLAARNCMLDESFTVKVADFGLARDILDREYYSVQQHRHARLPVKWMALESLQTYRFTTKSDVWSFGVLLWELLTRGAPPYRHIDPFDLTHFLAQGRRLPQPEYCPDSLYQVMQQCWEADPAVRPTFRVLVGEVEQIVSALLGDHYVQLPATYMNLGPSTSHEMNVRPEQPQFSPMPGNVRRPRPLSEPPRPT
In experiment [4] the target is Tyrosine-protein kinase receptor UFO (Homo sapiens) (UniProt P30530). In words: Inhibition of AXL (unknown origin) at 0.1 uM by ELISA method.
Experiment [5] deals with Fibroblast growth factor receptor 1 (Homo sapiens) (UniProt P11362). The note with it: 10 nM.
Chain of Fibroblast growth factor receptor 1 (Homo sapiens) (P11362 22-822 limits assumed): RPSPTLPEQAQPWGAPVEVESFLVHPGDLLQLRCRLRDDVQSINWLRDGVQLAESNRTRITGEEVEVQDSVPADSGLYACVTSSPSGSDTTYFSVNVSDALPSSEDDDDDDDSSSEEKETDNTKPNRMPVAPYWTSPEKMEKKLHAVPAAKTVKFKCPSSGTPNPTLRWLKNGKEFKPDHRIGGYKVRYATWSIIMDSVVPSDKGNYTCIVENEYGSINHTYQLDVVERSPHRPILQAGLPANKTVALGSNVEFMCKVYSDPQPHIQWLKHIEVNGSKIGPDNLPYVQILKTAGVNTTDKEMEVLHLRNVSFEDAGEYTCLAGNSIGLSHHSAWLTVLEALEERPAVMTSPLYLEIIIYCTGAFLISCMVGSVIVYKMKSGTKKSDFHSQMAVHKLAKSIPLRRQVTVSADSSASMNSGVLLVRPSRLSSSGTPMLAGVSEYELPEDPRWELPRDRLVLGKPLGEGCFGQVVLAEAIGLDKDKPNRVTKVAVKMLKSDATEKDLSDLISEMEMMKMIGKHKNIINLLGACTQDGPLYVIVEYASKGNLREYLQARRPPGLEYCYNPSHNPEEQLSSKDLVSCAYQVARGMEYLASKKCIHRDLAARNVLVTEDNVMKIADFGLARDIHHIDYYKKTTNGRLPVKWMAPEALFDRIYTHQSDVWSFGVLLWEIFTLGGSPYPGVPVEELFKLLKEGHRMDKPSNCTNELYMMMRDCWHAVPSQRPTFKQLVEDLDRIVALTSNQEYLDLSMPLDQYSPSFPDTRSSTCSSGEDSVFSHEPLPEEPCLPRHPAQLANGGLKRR
Experiment [6] deals with Vascular endothelial growth factor receptor 1 (Homo sapiens) (UniProt P17948). The experiment can be described thus: Inhibition of FLT1 (unknown origin) at 1 uM by ELISA method. A digest of the protocol: (§1)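 Kinase profiling by ELISA kinase assay across a panel of tyrosine kinases, each tested at a single 1.0 µM compound concentration. Read-out is percent inhibition rate.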

Experiment [7] has as its target Platelet-derived growth factor receptor alpha (Homo sapiens) (UniProt P16234). The experiment can be described thus: Inhibition of PDGFRalpha (unknown origin) at 1 uM by ELISA method. The procedure, abridged:
as §1

Experiment [8] addresses Vascular endothelial growth factor receptor 2 (Homo sapiens) (UniProt P35968). Particulars: at 1 µM.
In experiment [9] the target is ALK tyrosine kinase receptor (Homo sapiens) (UniProt Q9UM73). The experiment can be described thus: Inhibition of ALK (unknown origin) at 1 uM by ELISA method. A digest of the protocol:
as §1

Experiment [10] concerns the target Insulin-like growth factor 1 receptor (Homo sapiens) (UniProt P08069). The experiment can be described thus: Inhibition of IGF1R (unknown origin) at 1 uM by ELISA method. A digest of the protocol: as §1
The target in experiment [11] is Tyrosine-protein kinase receptor UFO (Homo sapiens) (UniProt P30530). The experiment can be described thus: Inhibition of AXL (unknown origin) at 1 uM by ELISA method. The procedure, abridged:
as §1

In experiment [12] the target is Macrophage-stimulating protein receptor (Homo sapiens) (UniProt Q04912). The experiment can be described thus: Inhibition of RON (unknown origin) at 1 uM by ELISA method. The procedure, abridged: as §1
Experiment [13] concerns the target Platelet-derived growth factor receptor beta (Homo sapiens) (UniProt P09619). The experiment can be described thus: Inhibition of PDGFRbeta (unknown origin) at 1 uM by ELISA method. The procedure, abridged: as §1
For experiment [14], the target named is Proto-oncogene tyrosine-protein kinase Src (Homo sapiens) (UniProt P12931). Particulars: at 1 µM.
In experiment [15] the target is Fibroblast growth factor receptor 1 (Homo sapiens) (UniProt P11362). In words: Inhibition of FGFR1 (unknown origin) at 1 uM by ELISA method. A digest of the protocol:
as §1

In experiment [16] the target is Fibroblast growth factor receptor 2 (Homo sapiens) (UniProt P21802). In words: Inhibition of FGFR2 (unknown origin) at 1 uM by ELISA method. The procedure, abridged:
as §1

The target in experiment [17] is Receptor tyrosine-protein kinase erbB-4 (Homo sapiens) (UniProt Q15303). In words: Inhibition of ErbB4 (unknown origin) at 1 uM by ELISA method. The procedure, abridged: as §1
Experiment [18] has as its target Tyrosine-protein kinase ABL1 (Homo sapiens) (UniProt P00519). The note with it: at 1 µM.

pIC50: −log10 of the molar value.

Data on eleven compounds can be found in ChEMBL document CHEMBL3352075, “Discovery of potent 1H-imidazo[4,5-b]pyridine-based c-Met kinase inhibitors via mechanism-directed structural optimization” (Bioorg Med Chem Lett, 2015).

Chain of Platelet-derived growth factor receptor alpha (Homo sapiens) (P16234 whole entry): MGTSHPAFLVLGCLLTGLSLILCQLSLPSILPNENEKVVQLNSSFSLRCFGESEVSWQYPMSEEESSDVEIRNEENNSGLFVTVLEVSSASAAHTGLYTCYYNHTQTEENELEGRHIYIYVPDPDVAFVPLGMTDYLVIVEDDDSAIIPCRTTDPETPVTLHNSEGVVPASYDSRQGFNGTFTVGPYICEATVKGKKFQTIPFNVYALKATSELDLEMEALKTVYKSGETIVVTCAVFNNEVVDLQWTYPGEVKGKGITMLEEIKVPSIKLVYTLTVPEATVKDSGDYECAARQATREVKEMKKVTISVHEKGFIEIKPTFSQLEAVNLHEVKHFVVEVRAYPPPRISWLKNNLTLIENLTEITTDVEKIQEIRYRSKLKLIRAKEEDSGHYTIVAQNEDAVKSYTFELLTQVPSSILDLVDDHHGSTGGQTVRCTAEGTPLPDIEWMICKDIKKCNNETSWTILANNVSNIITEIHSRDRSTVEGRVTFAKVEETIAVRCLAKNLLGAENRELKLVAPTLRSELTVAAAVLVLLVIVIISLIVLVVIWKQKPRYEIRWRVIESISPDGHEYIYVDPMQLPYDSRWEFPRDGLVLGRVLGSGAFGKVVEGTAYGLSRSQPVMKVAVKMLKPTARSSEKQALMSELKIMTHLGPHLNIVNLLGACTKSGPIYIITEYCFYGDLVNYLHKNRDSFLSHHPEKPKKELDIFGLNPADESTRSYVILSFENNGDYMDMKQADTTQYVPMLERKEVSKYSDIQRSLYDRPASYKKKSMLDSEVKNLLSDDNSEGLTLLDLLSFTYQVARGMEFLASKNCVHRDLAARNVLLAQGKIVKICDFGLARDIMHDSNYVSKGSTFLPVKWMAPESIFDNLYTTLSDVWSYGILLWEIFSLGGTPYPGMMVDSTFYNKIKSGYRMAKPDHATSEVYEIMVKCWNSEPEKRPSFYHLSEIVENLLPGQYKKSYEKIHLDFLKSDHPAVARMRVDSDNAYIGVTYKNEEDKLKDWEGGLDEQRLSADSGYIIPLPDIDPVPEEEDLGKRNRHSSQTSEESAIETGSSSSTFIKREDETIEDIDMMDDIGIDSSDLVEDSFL
Chain of Insulin-like growth factor 1 receptor (Homo sapiens) (P08069 31-736 limits assumed): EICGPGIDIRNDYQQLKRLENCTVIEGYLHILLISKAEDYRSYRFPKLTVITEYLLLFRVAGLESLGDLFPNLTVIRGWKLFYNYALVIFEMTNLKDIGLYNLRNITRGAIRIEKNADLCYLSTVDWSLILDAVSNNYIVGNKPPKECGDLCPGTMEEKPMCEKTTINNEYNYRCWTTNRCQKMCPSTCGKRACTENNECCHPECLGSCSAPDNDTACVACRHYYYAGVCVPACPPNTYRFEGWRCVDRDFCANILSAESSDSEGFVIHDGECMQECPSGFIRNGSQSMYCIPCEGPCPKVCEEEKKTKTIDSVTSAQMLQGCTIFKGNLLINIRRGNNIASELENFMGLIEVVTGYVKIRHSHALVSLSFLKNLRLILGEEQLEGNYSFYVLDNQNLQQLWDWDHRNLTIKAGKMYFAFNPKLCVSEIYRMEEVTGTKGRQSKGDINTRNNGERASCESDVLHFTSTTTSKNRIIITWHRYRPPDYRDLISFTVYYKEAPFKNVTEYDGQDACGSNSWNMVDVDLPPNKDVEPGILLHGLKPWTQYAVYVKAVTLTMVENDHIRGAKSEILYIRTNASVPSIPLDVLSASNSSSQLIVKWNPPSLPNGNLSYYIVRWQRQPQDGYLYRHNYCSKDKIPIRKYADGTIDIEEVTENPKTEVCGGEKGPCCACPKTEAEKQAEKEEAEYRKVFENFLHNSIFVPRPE
Chain of Insulin-like growth factor 1 receptor (Homo sapiens) (P08069 741-1367 limits assumed): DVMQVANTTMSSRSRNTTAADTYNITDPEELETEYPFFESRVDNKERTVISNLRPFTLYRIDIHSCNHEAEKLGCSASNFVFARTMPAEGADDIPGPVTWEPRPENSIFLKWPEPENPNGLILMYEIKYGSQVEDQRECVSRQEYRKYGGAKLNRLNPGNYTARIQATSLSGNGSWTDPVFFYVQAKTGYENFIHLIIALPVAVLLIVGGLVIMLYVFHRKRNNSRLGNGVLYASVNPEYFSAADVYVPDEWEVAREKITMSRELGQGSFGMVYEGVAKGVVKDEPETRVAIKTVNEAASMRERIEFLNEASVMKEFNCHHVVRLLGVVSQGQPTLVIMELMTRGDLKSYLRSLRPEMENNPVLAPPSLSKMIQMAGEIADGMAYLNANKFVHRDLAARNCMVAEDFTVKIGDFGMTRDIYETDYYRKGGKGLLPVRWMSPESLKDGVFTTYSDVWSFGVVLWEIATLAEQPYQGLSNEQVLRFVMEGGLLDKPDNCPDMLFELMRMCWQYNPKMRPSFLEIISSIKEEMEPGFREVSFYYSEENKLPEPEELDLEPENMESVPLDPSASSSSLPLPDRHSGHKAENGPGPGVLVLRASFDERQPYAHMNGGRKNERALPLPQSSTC

One may read the pIC50 as −log10 of the IC50, conventionally taken in molar units. Take `CN1CCC(Cn2c(=O)[nH]c3c4ncccc4c(Oc4ccc(NC(=O)c5cccn(-c6ccc(F)cc6)c5=O)cc4F)nc32)CC1`: in [1], the pIC50 was 4.70.

Consider `O=C(Nc1ccc(F)cc1)C1(C(=O)Nc2ccc(Oc3ccnc4c3nc3n4CCCC3)c(F)c2)CC1`, for which the negative-log IC50 (pIC50) in [2] is 6.59; in [1], below 5.00.

`O=C(Nc1ccc(Oc2nc3c([nH]c(=O)n3Cc3ccc(O)cc3)c3ncccc23)c(F)c1)c1cccn(-c2ccc(F)cc2)c1=O`: the pIC50 in experiment [1] was below 4.30.

As for `Nc1nccc(Oc2ccc(NC(=O)C3(C(=O)Nc4ccc(F)cc4)CC3)cc2F)c1NCC(=O)O`, the pIC50 in [1] was above 5.00.

Regarding `O=C(Nc1ccc(Oc2nc3c([nH]c(=O)n3CCN3CCNCC3)c3ncccc23)c(F)c1)c1cccn(-c2ccc(F)cc2)c1=O`, the negative logarithm of the IC50 (pIC50) in experiment [1] is below 4.30.

One may read the inhibition as the change of the read-out against control, counted positive when it falls. A higher inhibition goes with strong suppression. As for `COc1cc2nccc(Oc3ccc(NC(=O)C4(C(=O)Nc5ccc(F)cc5)CC4)cc3)c2cc1OC`, the inhibition in [3] and in experiment [4] was 100% throughout.

Regarding `COc1cc(CCc2cc(NC(=O)c3ccc(N4C[C@@H](C)N[C@@H](C)C4)cc3)n[nH]2)cc(OC)c1`, the inhibition in experiment [5] worked out at 95.1%.

In the case of `CCN(CC)CCNC(=O)c1c(C)[nH]c(/C=C2\C(=O)Nc3ccc(F)cc32)c1C`, the inhibition was found to be 66.6% in [6] and 68.4% in experiment [7].

For the compound `O=C(Nc1ccc(F)cc1)C1(C(=O)Nc2ccc(Oc3ccnc4[nH]c(=O)[nH]c34)c(F)c2)CC1`, the inhibition came to 13.3% in experiment [6]; 0% in experiment [8]; 2.5% in experiment [9]; 33.6% in [10]; 41.6% in [11]; 43.2% in experiment [12]. Besides, the inhibition was determined as 0% in experiment [13]; 0% in [14]; 22.6% in experiment [7]; 7.4% in [15]; 37.2% in experiment [16]; 24.3% in [17]. This compound came in with an inhibition in experiment [18] of 0%. The pIC50 was 6.68 in experiment [2] and 6.62 in [1].

In experiment [1], `Nc1c(Oc2ccc(NC(=O)C3(C(=O)Nc4ccc(F)cc4)CC3)cc2F)ccnc1NC(=O)CCl` had a pIC50 above 5.00.

As to `Nc1ncnc2c1c(-c1cccc(OCc3ccccc3)c1)cn2C1CC(CN2CCC2)C1` (stereo not drawn), in experiment [10], the inhibition was determined as 56.6%.
